Source: PubChem BioAssay
STAT3 act – increases IL-6 driven STAT3 reporter signal; U3A cells, IL-6 STAT3-luciferase reporter, luminescence; 100% = signal with IL-6 EC80 alone; activation (% of control), % at 5.6 µM; hit rate 0.91% among 190,000; AID 871;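 active = activation above the screen-wide mean of compound activation plus 3 SD, cut at about 130% in these data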;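 also: 0% = background luminescence of wells with medium and substrate only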
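System – human U3A cells carrying STAT3-luciferase construct · Probe or stimulus – Interleukin-6, 33 ng/mL · Schedule – compound 1 h, then IL-6 6 h at 37 °C · Signal – luminescence from STAT3-driven luciferase reporter · Evaluation – percent of IL-6-only median luminescence · Benchmarks – IL-6-only high control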
NF-kB neuron act – raises NF-kB expression in human neuronal cells; NF-kB reporter expression; stronger effect = higher value; fold change at 12.5 µM; hit rate 1.6% among 190,000; AID 1239; in the data active = fold change above about 3.3
APP 5'UTR act – APP 5'UTR luciferase reporter activation. SH-SY5Y APP 5'UTR luciferase reporter, luminescence; zero percent = DMSO vehicle wells. activation, % at 2 µM. hit rate 1% among 190,000. AID 1276;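 active = activation above a set limit, based on mean plus 3 SD of controls, cut at about 140% in these data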
STAT3 inh – inhibitors of IL-6 induced STAT3 signaling; U3A cells, IL-6 STAT3-luciferase reporter, luminescence; host cell line lacks STAT1; inhibition, % at 5.5 µM; hit rate 0.89% among 190,000;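 active = inhibition above the mean inhibition across all screened compounds plus 3 SD, cut at about 44% in these data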;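 also: 0% = DMSO only wells and 100% = 100 µM nifuroxazide control wells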
STAT1 activator – STAT1 signaling activation | NIH 3T3 STAT1-luciferase reporter, IFN-gamma, luminescence; 100% = IFN-gamma alone, no compound | activation (% of control), % at 5.5 µM | hit rate 2.6% among 200,000;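 active = activation above the screen-wide mean activation plus 3 SD, cut at about 130% in these data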;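 also: raw ratio to IFN-gamma control signal so 100% means no change and 0% no light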
STAT1 inh – STAT1 signaling inhibition; hit rate 0.35% among 200,000; inhibition, % at 5.5 µM; AID 920; NIH 3T3 STAT1-luciferase reporter, IFN-gamma, luminescence;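 active = inhibition above a set limit, the mean inhibition across all tested compounds plus 3 SD, cut at about 34% in these data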;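 also: 0% = IFN-gamma with DMSO and 100% = IFN-gamma with 300 µM nifuroxazide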
An asterisk follows results filed as active; . = no result given. A selection: hits, their analogues and other compounds. The true share with any hit is near 5.1%.

SMILES | STAT3 act | NF-kB neuron act | APP 5'UTR act | STAT3 inh | STAT1 activator | STAT1 inh
O=C(O)c1ccccc1NN=C1CCCCC1 | 116 | 3.4* | 125 | -18 | 138* | -43
Cc1nc2c(-c3ccc(F)cc3)cnn2c2c1CCC2 | 107 | 1.8 | 32 | 3 | 130* | -35
COc1cccc2c1C(=O)c1c(O)c3c(c(O)c1C2=O)C[C@@](O)(C(=O)CO)C[C@@H]3O[C@H]1C[C@H](N)[C@H](O)[C@H](C)O1 | 142* | 3.8* | -95 | -45 | 265* | -181
CCOC(=O)C(C(=O)OCC)C(C[N+](=O)[O-])c1ccccc1 (stereo unspecified) | 105 | 1.1 | 3 | -4 | 107 | -8
CCC1C(=O)n2nc(-c3ccccc3)cc2N=C1C (stereo unspecified) | 103 | 2.3 | 95 | 1 | 138* | -41
CCS(=O)(=O)N1CCN=C1SCc1cccnc1 | 104 | 1.2 | 15 | 2 | 108 | -11
CC(OC(=O)c1ccc(Cl)nc1)C(=O)NC(C)(C)C (stereo unspecified) | 99 | 1.2 | 2 | 12 | 98 | 2
Cc1ccccc1Nc1nnc(SCC(=O)NC2CCCc3ccccc32)s1 (stereo unspecified) | 107 | 0.73 | 7 | -13 | 144* | -48
COc1ccccc1N/N=C(\C#N)C(=N)N1CCOCC1 | 98 | 1.1 | 1 | 5 | 103 | -5
O=C(c1cc(-c2ccc(Cl)cc2)on1)N1CCOCC1 | 66 | 5* | 158* | 43 | 144* | -48
CCc1cc[n+](-c2nc3ccccc3nc2[N-]S(=O)(=O)c2ccc(Br)s2)cc1 | 103 | 0.84 | 6 | 0 | 104 | -5
OC(COCCOc1ccc(Br)cc1)CN1CCN(Cc2ccccc2)CC1 (stereo unspecified) | 98 | 0.88 | 0 | 7 | 91 | 11
COc1ccc(-c2csc(NCc3ccco3)n2)cc1 | 105 | 6.2* | 158* | 1 | 135* | -37
Cc1cccc2c(=O)c(C(=O)NCc3cccs3)c[nH]c12 | 101 | . | 5 | 3 | 136* | -35
COc1ccc(C(=O)OCC(=O)NCC2CCCO2)cc1S(=O)(=O)N1CCCc2ccccc21 (stereo unspecified) | 115 | 0.53 | 10 | -9 | 108 | -10
CCCCOc1ccc(-c2ncc(C(=O)O)c(C)n2)cc1 | 99 | 4.3* | 165* | 6 | 136* | -39
NNC(=O)c1ccc(COc2ccccc2)cc1 | 92 | 1.2 | -2 | 14 | 100 | 0
c1ccc2nc(-c3ccncc3)ccc2c1 | 97 | 1.6 | 7 | 10 | 124 | -27
Oc1c(CN2CCCCC2)cc(COCc2ccccc2)c2cccnc12 | 103 | 3.8* | -85 | 1 | 100 | 0
O=c1nc2c(-c3ccccc3F)n[nH]n2c2ccccc12 | 123 | 1.7 | 5 | -24 | 134* | -37
CC(C)Cc1cc(C(=O)NCc2cccs2)no1 | 115 | 3.1 | 60 | -20 | 134* | -40
CC(=O)Oc1ccccc1N(C(C)=O)S(=O)(=O)c1cccc([N+](=O)[O-])c1 | 100 | 1.1 | -8 | 5 | 97 | 2
COc1cccc(NC(=O)CSc2nnc(-c3ccc(C)cc3)o2)c1 | 109 | 2.4 | 217* | -2 | 101 | -1
CCc1c(C)c2ccc(OCC(=O)N(C)C)c(C)c2oc1=O | 90 | 1.3 | 5 | 16 | 97 | 3
Cc1ccccc1C(=O)N1CCC(C(=O)N2CCN(S(=O)(=O)c3ccccc3F)CC2)CC1 | 95 | 1.2 | -4 | 8 | 98 | 1
SMILES | STAT3 act | NF-kB neuron act | APP 5'UTR act | STAT3 inh | STAT1 activator | STAT1 inh
Cc1cc(C)n(CCc2nc(-c3ccc(-c4ccccc4)cc3)cs2)n1 | 85 | 1.5 | 60 | 17 | 118 | -19
O=C(CCc1ccccc1)c1ccc2c(c1)OCCCO2 | 103 | 3.1 | 127 | -2 | 124 | -26
COc1ccc(NC(=O)[C@@H](NC(=O)c2ccccc2F)C(C)C)cc1S(=O)(=O)N1CCOCC1 | 97 | 0.99 | -7 | 4 | 92 | 7
O=S(=O)(O)c1nnc2sc3ccccc3n12 | 100 | 1.4 | 7 | 3 | 99 | 1
CCc1nnc(NC(=O)Nc2ccccc2OC)s1 | 94 | 1.9 | 53 | 12 | 120 | -22
Cc1nn(-c2ccccc2)cc1C(c1c(N)[nH]c(=S)[nH]c1=O)c1c(N)[nH]c(=S)[nH]c1=O | 103 | 1.2 | -6 | 0 | 106 | -9
O=C(CSc1nccn1-c1ncc(C(F)(F)F)cc1Cl)c1ccc(Br)cc1 | 162* | 0.61 | 31 | -55 | 130* | -37
